Measurements from PubChem BioAssay AID720508 (The Scripps Research Institute Molecular Screening Center, 2013).
The campaign covered roughly 370,000 compounds. About 500 (0.14%) were called active. The entries come from a sample that favours actives as a whole. Values without a mark were called inactive.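 Rule for the calls: active = inhibition above the mean of compounds falling within the control limits plus 3 SD of them (cut at about 14% in these data); inactive = the rest.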

What follows are molecules tested against Fibrinogen beta chain (Homo sapiens) (UniProt P02675) (assay: inhibitors of Tn7 peptide binding to fibrin DD(E), primary screen, biochemical, fluorescence polarization, human fibrin, Tn7 probe (AID 720508;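 note: 0% = plate median of compound wells and 100% = 10 µM Aha-Tn7 peptide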)). Conditions: FP displacement of FITC-Tn7 peptide from fibrin DD(E); at 8.3 µM; hits give high values; 0% = median of compound wells per plate.
Fibrinogen beta chain (Homo sapiens), sequence (P02675 whole entry, looked up): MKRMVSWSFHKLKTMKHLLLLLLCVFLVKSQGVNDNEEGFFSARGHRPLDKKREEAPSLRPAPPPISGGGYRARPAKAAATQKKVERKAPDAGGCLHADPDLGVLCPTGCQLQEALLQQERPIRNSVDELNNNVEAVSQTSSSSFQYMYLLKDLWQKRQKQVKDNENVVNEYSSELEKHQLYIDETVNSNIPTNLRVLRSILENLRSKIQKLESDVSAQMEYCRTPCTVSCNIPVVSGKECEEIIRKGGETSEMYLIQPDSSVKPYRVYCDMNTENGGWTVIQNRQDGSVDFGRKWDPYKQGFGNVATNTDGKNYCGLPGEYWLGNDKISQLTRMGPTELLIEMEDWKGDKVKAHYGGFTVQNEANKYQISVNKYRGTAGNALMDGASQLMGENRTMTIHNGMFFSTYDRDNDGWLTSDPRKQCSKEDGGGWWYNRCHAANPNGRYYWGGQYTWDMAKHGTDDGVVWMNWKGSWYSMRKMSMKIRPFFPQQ
Procedure, shortened: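 Measure: % inhibition scaled between sample-field median and high-control FP; Test system: human fibrin DD(E); Quantity: 2 µM final DD(E) protein; Doses: one dose, 8.3 µM nominal; Schedule: compound with protein 10 min, then 3 h after probe, room temperature; Detection: fluorescence polarization; Medium: Tris buffer with calcium and detergent, pH 7.8.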

Row | SMILES | inhibition
1 | COc1ccccc1C(=O)N1CCN=C1SCc1cccnc1 | 3.49%
2 | C=CCOc1ccc(/C=C/C(=O)OCC(=O)NC2CCCCCC2)cc1 | 0.53%
3 | CC(C)NC(=O)C1(C)CCCCN1Cc1cccc(C(F)(F)F)c1 (stereo unspecified) | 1.37%
4 | COc1ccc(C(C(=O)NC2CCCCC2)N(C(=O)Cc2c[nH]c3ccccc23)c2ccccc2)cc1OC (stereo unspecified) | 2.39%
5 | COc1cccc(N2CC(NS(=O)(=O)c3cccs3)CC2=O)c1 (stereo unspecified) | 15.4% (active)
6 | CC1(C)C/C(=C(/C#N)C(N)=O)CCO1 | -4%
7 | O=C1NC(=Nc2ccc(Cl)cc2)SC1Cc1cccc(Cl)c1Cl (stereo unspecified) | 0.11%
8 | CCCCNC(=O)C[C@@H]1C[C@@]2(C(=O)OCC)CCC=C2N(Cc2cccc3ccccc23)C1=O | -3.28%
9 | COCc1cc(=O)n2[nH]c(C)c(-c3ccccc3)c2n1 | -2.38%
10 | Cc1nn(C)c(C)c1S(=O)(=O)N1CCc2ccccc21 | -4.06%
11 | COC(=O)CNC(=O)C(CCSC)NC(C)=O (stereo unspecified) | 3.11%
12 | CCn1c(C)nc2c1C(=O)c1ccccc1C2=O | -6.92%
13 | Cc1ccc(S(=O)(=O)CC(=O)Nc2sc(C)c(C)c2C(N)=O)cc1 | -0.13%
14 | CCC(C(=O)OC)n1cnc2c(oc3ccccc32)c1=O (stereo unspecified) | 6.68%
15 | COC(=O)CNc1nc(Cl)nc(N2CCC(C)CC2)n1 | 7.41%
16 | Clc1ccc(CN2CCCCCC2)cc1Cl | 1.42%
17 | O=C(COC(=O)/C=C/c1ccc(OC(F)F)cc1)NC1CCCCC1 | 13.9% (active)
18 | COc1cccc(N2CC(NS(=O)(=O)c3ccc(Cl)cc3)CC2=O)c1 (stereo unspecified) | -2.23%
19 | CCN(CC)C(=O)CSC(Nc1cccc(F)c1)=C(C#N)C#N | 2.96%
20 | COc1ccc(NC(=O)NNC(=O)COc2cc(C)c(Cl)c(C)c2)c(OC)c1 | -5.88%
21 | CN1c2ccc(C=O)c3c(C=O)ccc(c23)N(C)C1(C)C | 16.9% (active)

Row | SMILES | inhibition
22 | O=C(NCc1ccc(F)cc1F)[C@@H]1CCCN1C(=O)[C@@H]1CCCN1C(=O)c1cccc(Cl)c1 | -9.38%
23 | CC[C@@H]1CCCCc2ccccc2[C@@H](C(=O)C[C@H](O)CC(C)=O)OC1=O | 1.6%
24 | O=C(COC(=O)CNS(=O)(=O)c1ccccc1)NC12CC3CC(CC(C3)C1)C2 | 2.98%
25 | NC1=NC(=O)C(Cc2cccc(Cl)c2)S1 (stereo unspecified) | 2.82%
26 | CC1CC1C(=O)OCC(=O)c1c(N)n(C)c(=O)n(C)c1=O (stereo unspecified) | -2.99%
27 | COc1ccccc1/C=C/C(=O)OCC(=O)NC1CCCCCC1 | 8.08%
28 | COc1cc(OC)c(C(=S)N2CCCC2)cc1OC | 2.99%
29 | NC(=O)c1cc(S(=O)(=O)N2CCCC2)ccc1OCc1ccc(F)cc1 | 0.91%
30 | CCO[C@H]1OC(C(=O)N2CCN(Cc3ccccc3)CC2)=C[C@@H](c2cn(C(C)=O)c3ccccc23)[C@@H]1CCCO | 7%
31 | COc1cccc(N2CC(NC(=O)c3ccc4ccccc4c3)CC2=O)c1 (stereo unspecified) | 6.86%
32 | Cc1cc(C(=O)COc2ccc(Br)cc2F)c(C)n1C1CC1 | 1.64%
33 | c1cc(-c2nn[nH]n2)ccc1CN1CCCCC1 | 14.4% (active)
34 | O=C(NC1CCCCN(Cc2cccc(C(F)(F)F)c2)C1=O)c1ccccc1I (stereo unspecified) | 2.66%
35 | CN(C(=O)C1CCN(c2ncnc3c2nc2n3CCCCC2)CC1)C1CCCCC1 | -2.26%
36 | CC(C)(C)c1ccccc1NC(=O)CN1C(=O)NC2(CCCC2)C1=O | -0.76%
37 | Cc1ccc(CN2CCN(Cc3ccc(OCCO)cc3)CC2CCO)o1 (stereo unspecified) | 7.01%
38 | CN(C(=O)CSc1nc(C2CC2)nc2ccccc12)c1nc(-c2ccccc2)cs1 | -7.43%
39 | Cc1ccc(N(C(=O)C(F)(F)F)C(C(=O)NC2CCCCC2)c2ccncc2)cc1C (stereo unspecified) | 5.16%
40 | Brc1ccc(-c2nn[nH]n2)cc1 | -4.35%
41 | CCCNC(=O)C(=O)Nc1cc2c3c(c1)CCC(=O)N3CCC2 | 0.54%
